Several values for one entry are separate records, joined by “and”; a condition that tells them apart may be missing. Equal values may be shown once.
Tested on: Fibroblast
Experiment: Multiplex assay against human fibroblast
Assay type: toxicity, cell-based
Conditions: 1 µM, compound concentration 1 uM
Method in brief: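 Four dyes were applied at seeding to live cells: Hoechst33342, BioTracker Green Microtubule Cytoskeleton Dye, MitoTracker Red and Annexin V Alexa Fluor 680. Imaging after compound addition used a CQ1 microscope at 37°C and 5% CO2. CellPathfinder machine-learning gating then sorted cells into Hoechst high-intensity objects or normal cells, normal cells into healthy, pyknosed or fragmented nuclei, and pyknosed cells into mitotic or apoptotic, with tubulin, mitochondrial-mass and membrane-permeability phenotypes given as per cents of healthy-nucleus cells.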

SMILES: Cc1cc(C)c(-n2ccn3nc(-c4cccnc4)cc23)cc1NC(=O)c1cc(C#N)cc(S(F)(F)(F)(F)F)c1 [BAY-826]
- Population Apoptotic (%) (12 h, replicate 1): 67% and 71%
- Population Fragmented Nuclei (%) (12 h, replicate 1): 37% and 21%
- Population Healthy Nuclei (%) (12 h, replicate 1): 48% and 63%
- Population Hoechst High Intensity Objects (%) (12 h, replicate 1): 11% and 19%
- Population Mitochondria Different-Phenotype (%) (12 h, replicate 1): 3% and 8%
- Population Mitotic Cells (%) (12 h, replicate 1): 32% and 28%
- Population Normal (%) (12 h, replicate 1): 88% and 80%
- Population Pyknosed Nuclei (%) (12 h, replicate 1): 14% and 15%
- Total Cell Count (12 h, replicate 1): 241 and 313
- Population Apoptotic (%) (12 h, replicate 2): 50% and 91%
- Population Fragmented Nuclei (%) (12 h, replicate 2): 55% and 58%
- Population Healthy Nuclei (%) (12 h, replicate 2): 37% and 19%
- Population Hoechst High Intensity Objects (%) (12 h, replicate 2): 23% and 34%
- Population Membrane Permeable-Phenotype (%) (12 h, replicate 2): 20% and 36%
- Population Normal (%) (12 h, replicate 2): 76% and 65%
- Population Pyknosed Nuclei (%) (12 h, replicate 2): 7% and 21%
- Population Tubulin-Different-Phenotype (%) (12 h, replicate 2): 30% and 54%
- Total Cell Count (12 h, replicate 2): 71 and 85
- Population Apoptotic (%) (24 h, replicate 1): 52% and 37%
- Population Fragmented Nuclei (%) (24 h, replicate 1): 23% and 21%
- Population Healthy Nuclei (%) (24 h, replicate 1): 54% and 63%
- Population Hoechst High Intensity Objects (%) (24 h, replicate 1): 12% and 18%
- Population Mitochondria Different-Phenotype (%) (24 h, replicate 1): 8% and 4%
- Population Mitotic Cells (%) (24 h, replicate 1): 47% and 62%
- Population Normal (%) (24 h, replicate 1): 87% and 81%
- Population Pyknosed Nuclei (%) (24 h, replicate 1): 21% and 14%
- Total Cell Count (24 h, replicate 1): 231 and 326
- Population Fragmented Nuclei (%) (24 h, replicate 2): 54% and 59%
- Population Healthy Nuclei (%) (24 h, replicate 2): 35% and 19%
- Population Hoechst High Intensity Objects (%) (24 h, replicate 2): 36% and 28%
- Population Normal (%) (24 h, replicate 2): 64% and 71%
- Population Pyknosed Nuclei (%) (24 h, replicate 2): 10% and 20%
- Population Tubulin-Different-Phenotype (%) (24 h, replicate 2): 29% and 58%
- Total Cell Count (24 h, replicate 2): 75 and 87
